UHRF1 binding: UHRF1 methylated DNA binding inhibitors, primary screen, counter-screen for MBD2 inhibitor project, biochemical, TR-FRET, human UHRF1, single concentration. AID 687016, 2013. E3 ubiquitin-protein ligase UHRF1 (Homo sapiens), Q96T88. inhibition, % at 4.4 µM. 370,000 tested, 0.75% active. UHRF1 binding to methylated oligo; in the data active = inhibition above about 21%;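 note: UHRF1 SRA domain binding a hemimethylated CpG hairpin DNA probe; 0% = median of test compound wells and 100% = reference inhibitor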
TDP2 absorb: human TDP2 enzyme inhibitors, primary screen, biochemical, epi absorbance, recombinant enzyme. 370,000 tested, 0.34% active. inhibition, % at 12.8 µM. T5PNP hydrolysis, p-nitrophenol absorbance 415 nm;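 active = inhibition above the mean of all tested compounds plus 3 SD, set per campaign, cut at about 25% in these data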;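 note: 0% = DMSO with enzyme and 100% = buffer with substrate but no TDP2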
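Read-out basis: percent inhibition. System: recombinant human TDP2. Buffer or medium: Mg2+-containing Tris-HCl buffer, pH 7.5. Repeats: single replicate. Timing: reaction 2 h, 37 °C. Benchmarks: high control without enzyme, low control DMSO plus TDP2. Probe or stimulus: 5 mM T5PNP. Doses: 12.8 µM only. Measured by: epi absorbance of p-nitrophenol freed from T5PNP by hydrolysis.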
LEDGF integ inh: blockers of LEDGF/p75-dependent integrase strand transfer – biochemical, TR-FRET, high throughput, primary screen | inhibition, % at 3.7 µM | 370,000 tested, 0.64% active | HIV-1 integrase (with human LEDGF/p75) | TR-FRET IN-LEDGF/p75 DNA integration, Eu/Cy5;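 active = inhibition above the screen-wide mean plus 3 SD, cut at about 13% in these data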;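 note: signal is the Cy5 over europium emission ratio at 671 and 618 nm; 0% = plate median of compound wells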
MBD2 inh: inhibitors of MBD2 binding to methylated DNA, primary screen, biochemical, TR-FRET, DNA-binding domain, human | Methyl-CpG-binding domain protein 2 (Homo sapiens), Q9UBB5 | MBD2 binding to methylated oligonucleotide | inhibition, % at 4.4 µM | 370,000 tested, 0.31% active; in the data active = inhibition above about 13%
Tn6 DDE FP: inhibitors of Tn6 peptide binding to fibrin DD(E), primary screen, biochemical, fluorescence polarization, human fibrin, Tn6 probe; Fibrinogen beta chain (Homo sapiens), P02675; Fibrin DD(E) TRITC-Tn6 fluorescence polarization displacement; inhibition, % at 8.3 µM; 370,000 tested, 0.21% active;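 active = inhibition above a per-campaign cutoff: mean of compounds within control limits plus 3 SD, cut at about 15% in these data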;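 note: 0% = median of all compound wells on the plate and 100% = blocking peptide control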
Target sequence (P02675 whole entry, looked up): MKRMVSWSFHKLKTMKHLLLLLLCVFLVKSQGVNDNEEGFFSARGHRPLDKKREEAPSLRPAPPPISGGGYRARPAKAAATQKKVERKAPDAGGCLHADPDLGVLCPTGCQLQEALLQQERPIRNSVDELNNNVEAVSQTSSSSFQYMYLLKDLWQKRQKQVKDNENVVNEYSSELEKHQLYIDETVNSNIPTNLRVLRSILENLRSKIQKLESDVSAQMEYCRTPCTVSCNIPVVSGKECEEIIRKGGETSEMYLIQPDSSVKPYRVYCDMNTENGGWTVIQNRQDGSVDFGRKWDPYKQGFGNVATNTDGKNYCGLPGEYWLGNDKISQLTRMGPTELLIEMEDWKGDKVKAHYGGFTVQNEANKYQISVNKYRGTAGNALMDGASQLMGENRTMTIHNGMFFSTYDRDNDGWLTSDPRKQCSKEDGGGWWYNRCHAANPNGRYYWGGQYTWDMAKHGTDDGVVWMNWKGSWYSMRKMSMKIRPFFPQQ
DDE Tn7 FP inh: inhibitors of Tn7 peptide binding to fibrin DD(E), primary screen, biochemical, fluorescence polarization, human fibrin, Tn7 probe. FP displacement of FITC-Tn7 peptide from fibrin DD(E); 0% = median of compound wells per plate. inhibition, % at 8.3 µM. 370,000 tested, 0.13% active. AID 720508, 2013;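 active = inhibition above the mean of compounds falling within the control limits plus 3 SD of them, cut at about 14% in these data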;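 note: 0% = plate median of compound wells and 100% = 10 µM Aha-Tn7 peptide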
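Assay system: Human clot-derived fibrin DD(E) complex | Buffer or medium: Tris/NaCl/CaCl2 buffer, pH 7.8 | Repeats: One replicate per compound | Benchmarks: Aha-Tn7 high control | Measure: % inhibition scaled between sample-field median and high-control FP | Schedule: 10 min plus 3 h, room temperature | Signal: Fluorescence polarization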
An asterisk follows results filed as active. This is a sample that favours compounds with a hit; in the whole collection about 1.9% have one here.

SMILES	UHRF1 binding	TDP2 absorb	LEDGF integ inh	MBD2 inh	Tn6 DDE FP	DDE Tn7 FP inh
N#Cc1ccccc1OCc1cn(CC(=O)c2ccc(O)cc2)nn1	22.2*	1.0	2.8	13.1	0.3	1.0
Cc1cccc(N2NC(=O)/C(=C/c3ccc(-c4ccc(Cl)c(C(=O)O)c4)o3)C2=O)c1	31.4*	-9.4	5.3	6.0	-4.0	-3.8
Cc1cc(-c2n[nH]c(=S)n2N=Cc2cc(Br)ccc2F)n[nH]1	1.5	-11.9	3.1	2.5	4.2	-6.2
Cc1c(C2Nc3ccccc3NC3=C2C(=O)CC(C)(C)C3)cnn1C (centres undefined)	-10.3	17.6	0.8	-14.1	2.2	15.4*
COC(=O)[C@]12C[C@H](CC(=O)N3CCC(c4ccccc4)CC3)C(=O)N(CCC3=CCCCC3)C1=C[C@H](C(C)(C)C)O[C@@H]2C	4.5	-14.9	6.9	-5.7	-1.6	-13.7
Cc1ccc(-c2csc(N(CCCN(C)C)C(=O)c3ccco3)n2)cc1	-4.3	-3.2	1.5	-1.4	4.9	-0.7
O=C(N/N=C/C=C\c1ccco1)c1cccnc1	-1.5	-4.2	6.2	-3.9	6.9	-3.1
O=C(C1CCCN1S(=O)(=O)c1ccccc1[N+](=O)[O-])N1CCN(c2ccccc2)CC1 (centres undefined)	3.0	-12.4	-0.7	5.2	-5.1	3.2
Cc1[nH]c2ccccc2c1SCC(=O)N1CCOCC1	-0.4	5.8	-0.4	1.5	-0.9	6.4
Cc1nnc(SCC(=O)NC(=O)NCc2ccco2)s1	30.1*	-16.6	4.2	-1.5	1.1	-3.6
COc1cc(C2NC(=O)N(C)C3=C2C(=O)CCC3)cc(OC)c1OC (centres undefined)	0.7	4.1	0.4	4.5	5.7	6.3
Cc1cc(Nc2cc(F)c(F)c(F)c2)cc(=O)n1-c1cc(F)c(F)c(F)c1	0.9	5.1	-0.8	2.1	-13.7	2.6
CCCCCCCCN1C(=O)[C@@H](CC(=O)N2CCSCC2)C[C@@]2(C(=O)OC)C1=C[C@H](C(C)(C)C)O[C@@H]2C	1.0	-0.8	-1.0	2.1	-3.1	5.1
CC(C)NC(=O)C1(C)CN(S(C)(=O)=O)CC(=O)N1CCOc1ccccc1 (centres undefined)	40.3*	0.4	2.8	-4.8	-10.9	-5.0
CCCC(=O)c1ccc(OCc2cn(CC(=O)c3ccc(O)cc3)nn2)cc1	23.1*	6.0	4.4	4.8	-2.7	2.7
O=C(Nc1ccc2nn(-c3ccccc3)nc2c1)c1ccc2c(c1)OCCO2	6.4	-1.5	1.0	0.6	-3.5	-3.9
O=C(NCCc1ccccc1Cl)[C@@H]1CCCN1C(=O)[C@@H](NS(=O)(=O)c1ccc(F)cc1F)c1ccccc1	2.5	-6.2	3.8	-2.9	0.3	1.5
COC(=O)CC1=NN(c2nc3ccccc3s2)C(=O)/C1=C/N(C)C	78.6*	-9.7	4.6	-2.5	-2.3	-1.4
CCCn1c(N)c(N(CCOC)C(=O)c2ccc(N(C)S(=O)(=O)c3ccc(C)cc3)cc2)c(=O)[nH]c1=O	96.3*	5.4	-0.4	-3.4	3.4	2.8
C[C@H]1CN([C@@H](C)CO)C(=O)CCCn2nncc2CO[C@@H]1CN(C)Cc1ccccc1	34.5*	-0.1	-0.5	4.6	5.3	4.9
CCOc1cccc(CNc2ccc(O)cc2)c1OCc1ccccc1Cl	-0.6	13.4	11.2	-3.7	16.0*	3.8
CC1(C)CC(CC(=O)NC(=S)Nc2ccc([N+](=O)[O-])cc2)C(=O)O1 (centres undefined)	6.6	8.6	1.8	-1.1	2.3	-0.1
COc1ccc(NC(=O)CN2CCCCC2)c([N+](=O)[O-])c1	1.2	-2.0	-0.7	6.5	-7.3	8.6
COCCCN(C(=O)c1cc(-c2ccco2)nc2ccccc12)c1c(N)n(Cc2ccccc2)c(=O)[nH]c1=O	23.1*	-7.2	35.5*	12.2	-3.3	7.6
CC(C)(C)OC(=O)N1CCC(CNC(=O)c2ccc(F)cc2F)CC1	22.9*	18.3	2.7	-5.8	2.7	7.7
SMILES	UHRF1 binding	TDP2 absorb	LEDGF integ inh	MBD2 inh	Tn6 DDE FP	DDE Tn7 FP inh
COc1ccccc1N1CCN(S(=O)(=O)c2cccs2)CC1	39.2*	-5.8	-2.8	-2.8	-5.7	0.4
N=C(N)SCc1ccc(O)c([N+](=O)[O-])c1	38.0*	-2.0	1.4	-0.3	-4.7	7.8
COC(=O)[C@]12C[C@H](CC(=O)N3CCN(C(=O)c4ccco4)CC3)C(=O)N(Cc3ccc4c(c3)OCO4)C1=C[C@H](COCc1ccccc1)O[C@@H]2C	3.4	8.6	0.8	-3.0	4.0	-3.1
COC(=O)c1cc2c(c3c4cc(OC)ccc4n(C(=O)c4ccccc4)c13)C(=O)N(C1CCCCC1)C2	-2.2	5.7	0.9	-4.4	0.7	-8.0
Cc1ccc(NC(=O)Cn2nnc(-c3ccccc3F)n2)c(C)c1	-0.8	8.8	3.6	0.6	3.0	-0.8
Cc1nn(-c2ccccc2)c(C)c1C(=O)Oc1ccccc1	32.3*	-8.0	-0.2	1.3	6.0	4.2
COC(CNC(=O)[C@H](Cc1c[nH]c2ccccc12)NC1(C(=O)NCc2ccccc2)CCCCC1)OC	-2.6	-0.1	-4.7	2.7	2.8	-6.3
CCCCCCCCN1C(=O)[C@@H](CC(=O)N2CCCCC2)C[C@@]2(C(=O)OC)C1=C[C@H](C(C)(C)C)O[C@@H]2C	-1.5	2.5	-3.5	4.2	12.8	2.5
CNC(=O)COC(=O)c1cc(-c2ccco2)nc2ccccc12	11.3	2.0	16.1*	3.3	0.0	-4.8
COc1cccc2cc(-c3nnc(-c4ccccc4)o3)c(=O)oc12	21.2*	-3.0	1.5	2.0	-6.0	-4.0
Cc1cc(NC(=O)C2CC2)ncc1NC(=O)c1ccccn1	21.8*	5.9	-2.1	2.4	1.6	-3.0
COc1ccc(C=NOCC(=O)OCC(=O)Nc2ccc(OC)cc2)cc1	28.7*	2.4	-2.7	-1.7	3.1	3.9
COc1ccc(NS(=O)(=O)c2cc(NC(=O)c3ccc(=O)[nH]n3)ccc2N2CCOCC2)cc1	29.2*	7.3	-2.3	-0.5	-4.4	5.6
COc1cc(Nc2cc(C)n(-c3cc(OC)cc(OC)c3)c(=O)c2)cc(OC)c1	-1.5	1.5	-2.5	-4.8	1.7	9.9

Bioassay records as filed in PubChem BioAssay.
